Laboratory results from ChEMBL document CHEMBL3351938, “C5-Alkyl-2-methylurea-Substituted Pyridines as a New Class of Glucokinase Activators” (ACS Med Chem Lett, 2014).
≈ marks a conversion by molar mass, not a printed value.

Key:
[1] = Drug metabolism in rat liver microsomes assessed as compound turnover at 1 uM after 30 mins; type: ADME; conditions: read-out: Drug metabolism
In short: (§1)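 Test compound at 1 μM initial concentration was incubated with 0.25 mg/mL rat or human liver microsomes for 30 min at 37 °C; percent turnover is the percentage of parent metabolized.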

[2] = Drug metabolism in human liver microsomes assessed as compound turnover at 1 uM after 30 mins; type: ADME; conditions: read-out: Drug metabolism; in short: as §1
Hexokinase-4 [3] = biological target: T1, Hexokinase-4 (Homo sapiens, UniProt P35557); test: Activation of human recombinant Glucokinase measured over 5 mins by G6-PD coupled assay in presence of 5 mM glucose
T1 sequence (P35557 whole entry): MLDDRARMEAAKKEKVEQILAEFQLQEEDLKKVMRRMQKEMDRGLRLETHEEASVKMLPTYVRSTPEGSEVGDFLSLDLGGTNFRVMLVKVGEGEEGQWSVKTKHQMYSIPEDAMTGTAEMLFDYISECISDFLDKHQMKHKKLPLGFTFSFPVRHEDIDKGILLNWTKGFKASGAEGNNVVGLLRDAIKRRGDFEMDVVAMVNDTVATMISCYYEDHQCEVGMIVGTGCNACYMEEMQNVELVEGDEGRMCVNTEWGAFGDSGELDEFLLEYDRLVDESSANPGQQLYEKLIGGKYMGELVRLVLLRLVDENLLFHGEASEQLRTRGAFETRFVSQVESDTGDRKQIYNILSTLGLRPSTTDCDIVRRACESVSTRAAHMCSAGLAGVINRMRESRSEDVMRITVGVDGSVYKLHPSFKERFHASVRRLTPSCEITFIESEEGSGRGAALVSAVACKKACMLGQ
In short: (§2)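 Recombinant human GK; glucose held at 5 mM for EC₅₀ determination; run in duplicate (n = 2).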

Hexokinase-4 [4] = biological target: T1, Hexokinase-4; test: Activation of human recombinant Glucokinase measured over 5 mins by G6-PD coupled assay in presence of 5 mM glucose and 4% HSA; in short: as §2
[5] = Plasma protein binding in human; type: ADME, cell-free; conditions: read-out: PPB (converted)
[6] = AUC in rat at 2 mg/kg, po; type: ADME, organism-based; design: dose 2 mg/kg, route oral; conditions: plasma
[7] = Plasma protein binding in rat; type: ADME, cell-free; conditions: read-out: PPB
[8] = Oral bioavailability in mouse at 5 mg/kg; type: ADME, organism-based; conditions: in vivo
[9] = Volume of distribution at steady state in rat at 0.5 mg/kg, iv; type: ADME, organism-based; design: dose 0.5 mg/kg, route intravenous; conditions: in vivo, read-out: Vdss
[10] = Volume of distribution at steady state in dog at 0.5 mg/kg, iv; conditions: in vivo, read-out: Vdss
Canis familiaris [11] = test: Oral bioavailability in dog at 2 mg/kg; conditions: in vivo
Mus musculus [12] = test: Hypoglycemic activity in fed C57Bl/6 mouse assessed as change in blood glucose level at 10 to 30 mg/kg, po followed by food withdrawal for 4 hrs measured 30 to 240 mins post dose by normoglycemic glucose lowering test; type: ADME, organism-based; design: route oral; conditions: in vivo
In short: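 Fed male C57Bl/6 mice dosed orally with vehicle or compound (10 or 30 mg/kg) without glucose challenge, then food removed for 4 h; blood glucose sampled at various time points; two-way ANOVA versus vehicle.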

[13] = AUC in mouse at 5 mg/kg, po; type: ADME, organism-based; design: dose 5 mg/kg, route oral; conditions: plasma
Canis familiaris [14] = test: AUC in dog at 2 mg/kg, po; conditions: in vivo
[15] = Half life in rat at 0.5 mg/kg, iv; type: ADME, organism-based; design: dose 0.5 mg/kg, route intravenous; conditions: in vivo
Canis familiaris [16] = test: Clearance in dog at 0.5 mg/kg, iv; conditions: in vivo
[17] = Oral bioavailability in rat at 2 mg/kg; type: ADME, organism-based; conditions: in vivo
[18] = Clearance in rat at 0.5 mg/kg, iv; type: ADME, organism-based; design: dose 0.5 mg/kg, route intravenous; conditions: in vivo
[19] = Plasma protein binding in mouse; type: ADME; conditions: read-out: PPB (converted)
Mus musculus [20] = test: Antidiabetic activity in fasted ob/ob mouse assessed as reduction in blood glucose AUC at 10 mg/kg, po administered 30 mins prior glucose challenge by oral glucose tolerance test relative to control; type: functional; design: scale not given: the % may be the effect or the level left
In short: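 OGTT in fasted ob/ob mice with oral doses of 0.3, 1, 3 and 10 mg/kg; blood glucose AUC compared to vehicle by two-way ANOVA.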

[21] = Half life in dog at 0.5 mg/kg, iv; conditions: in vivo
[22] = Permeability across pig LLC-PK cells; type: ADME, cell-based, Sus scrofa; conditions: LLC-PK1, read-out: permeability
Mus musculus [23] = test: Antidiabetic activity in C57Bl/6 mouse assessed as reduction in blood glucose AUC at 10 mg/kg, po administered 30 mins prior glucose challenge by oral glucose tolerance test; type: functional; design: scale not given: the % may be the effect or the level left
In short: (§3)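 Oral dose–response OGTT in C57Bl/6 mice at 3, 10 and 30 mg/kg; blood glucose area-under-curve assessed; significance versus vehicle by two-way ANOVA.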

[24] = Clearance in rat at 1 mg/kg, iv; type: ADME, organism-based; design: dose 1 mg/kg, route intravenous; conditions: in vivo
In short: (§4)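 Rats: IV dose 1 mg/kg, n = 3; PO dose 10 mg/kg, n = 3.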

[25] = Oral bioavailability in rat at 10 mg/kg; type: ADME, organism-based; conditions: in vivo; in short: as §4
[26] = Clearance in mouse at 1 mg/kg, iv; type: ADME, organism-based; design: dose 1 mg/kg, route intravenous; conditions: in vivo
In short: (§5)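 Mice: IV dose 1 mg/kg, n = 3; PO dose 10 mg/kg, n = 3.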

[27] = AUC in mouse at 10 mg/kg, po; type: ADME, organism-based; design: dose 10 mg/kg, route oral; conditions: plasma; in short: as §5
[28] = Volume of distribution at steady state in rat at 1 mg/kg, iv; type: ADME, organism-based; design: dose 1 mg/kg, route intravenous; conditions: in vivo, read-out: Vdss; in short: as §4
[29] = Half life in rat at 1 mg/kg, iv; type: ADME, organism-based; design: dose 1 mg/kg, route intravenous; conditions: in vivo; in short: as §4
[30] = Half life in mouse at 1 mg/kg, iv; type: ADME, organism-based; design: dose 1 mg/kg, route intravenous; conditions: in vivo; in short: as §5
[31] = Drug metabolism in human primary hepatocytes; type: ADME, cell-based, Hepatocyte; conditions: read-out: Drug metabolism
Mus musculus [32] = test: Antidiabetic activity in C57Bl/6 mouse assessed as reduction in blood glucose AUC at 3 mg/kg, po administered 30 mins prior glucose challenge by oral glucose tolerance test; type: functional; design: scale not given: the % may be the effect or the level left; in short: as §3
[33] = Oral bioavailability in mouse at 10 mg/kg; type: ADME, organism-based; conditions: in vivo; in short: as §5
[34] = AUC in rat at 10 mg/kg, po; type: ADME, organism-based; design: dose 10 mg/kg, route oral; conditions: plasma; in short: as §4
[35] = Solubility of the compound in PBS buffer at 7.4; type: physicochemical; conditions: pH 7.4
Mus musculus [36] = test: Antidiabetic activity in C57Bl/6 mouse assessed as reduction in plasma glucose level at 30 mg/kg, po administered 30 mins prior glucose challenge measured 1.5 to 2 hrs post dose by oral glucose tolerance test; type: functional; in short: as §3
[37] = Volume of distribution at steady state in mouse at 1 mg/kg, iv; type: ADME, organism-based; design: dose 1 mg/kg, route intravenous; conditions: in vivo, read-out: Vdss; in short: as §5

SMILES | metabolised at 0.5 h, 1 µM [1] [%] | metabolised at 0.5 h, 1 µM [2] [%] | EC50 (Hexokinase-4 [3]) [nM] | other results
CCc1ncccc1Oc1cc(CCCCOC)cnc1NC(=O)NC | 41 | 23 | 110 | –
CCn1nccc1Oc1cc(C[C@H]2CCO[C@H](COC)C2)cnc1NC(=O)NC | – | – | 490 | –
CCn1nccc1Oc1cc(C[C@H]2C[C@](C)(O)C2)cnc1NC(=O)NC | – | – | – | EC50 (Hexokinase-4 [4]): 280 nM; fraction unbound [5]: 0.44; AUC [6]: 0.39 µM·h; fraction unbound [7]: 0.5; bioavailability [8]: 44%; Vd [9]: 0.8 L/kg; Vd [10]: 2.2 L/kg; F (Canis familiaris [11]): 72%; Activity (Mus musculus [12]): Non-toxic; AUC [13]: 6.84 µM·h; AUC (Canis familiaris [14]): 6.4 µM·h; half-life [15]: 2 h; CL (Canis familiaris [16]): 10.7 mL/min/kg; bioavailability [17]: 9%; clearance [18]: 26.7 mL/min/kg; fraction unbound [19]: 0.44; Activity (Mus musculus [20]): 43%; half-life [21]: 5.5 h; Papp [22]: 32.4 ×10⁻⁶ cm/s
CCc1ncccc1Oc1cc(CCO)cnc1NC(=O)NC | 10 | 10 | 1590 | –
CCn1nccc1Oc1cc(CCCCOC)cnc1NC(=O)NC | 31 | 10 | 460 | –
CCn1nccc1Oc1cc(C[C@@H]2CCO[C@@H](COC)C2)cnc1NC(=O)NC | – | – | 350 | –
CCc1ncccc1Oc1cc(CC2CCOCC2)cnc1NC(=O)NC | – | – | 290 | –
CCn1nccc1Oc1cc(CN2CCOCC2)cnc1NC(=O)NC | – | – | 7980 | –
CCc1ncccc1Oc1cc(CCCC(C)(C)O)cnc1NC(=O)NC | 17 | 31 | 110 | –
CCc1ncccc1Oc1cc(CCCOC)cnc1NC(=O)NC | – | – | 440 | –
CNC(=O)Nc1ncc(CC2CCOCC2)cc1Oc1ccnn1C(C)C | – | – | 2760 | –
CCn1nccc1Oc1cc(CCCC(C)(C)O)cnc1NC(=O)NC | 10 | 10 | 370 | –
CCn1nccc1Oc1cc(C(O)C2CCOCC2)cnc1NC(=O)NC (centres undefined) | – | – | 16800 | –
CCc1ncccc1Oc1cc(CC(C)C)cnc1NC(=O)NC | 95 | 56 | 120 | –
CCn1nccc1Oc1cc(CC2CCOCC2)cnc1NC(=O)NC | 25 | 10 | 350 | Activity (Mus musculus [23]): 32%; clearance [24]: 25 mL/min/kg; bioavailability [25]: 19%; clearance [26]: 28.3 mL/min/kg; AUC [27]: 13.3 µM·h; Vd [28]: 0.8 L/kg; half-life [29]: 0.41 h; half-life [30]: 0.72 h; metabolised [31]: 15%; Activity (Mus musculus [32]): 15%; bioavailability [33]: 81%; AUC [34]: 3.51 µM·h; solubility [35]: 718 µg/mL (≈ 2000 µM); Activity (Mus musculus [36]): 77 mg/dL; Vd [37]: 1.5 L/kg
CCn1nc(COC)cc1Oc1cc(CC2CCOCC2)cnc1NC(=O)NC | – | – | 820 | –
CCc1ncccc1Oc1cc(CC2CCCCC2)cnc1NC(=O)NC | 95 | 99 | 14 | –
CCOCCc1cnc(NC(=O)NC)c(Oc2cccnc2CC)c1 | 76 | 21 | 590 | –
CCc1ncccc1Oc1cc(CCCCO)cnc1NC(=O)NC | 33 | 20 | 350 | –

Continued, in another order:

metabolised at 0.5 h, 1 µM [1] [%] | metabolised at 0.5 h, 1 µM [2] [%] | EC50 (Hexokinase-4 [3]) [nM] | SMILES | other results
– | – | 97 | CCn1nccc1Oc1cc(C[C@H]2CC[C@@](C)(O)CC2)cnc1NC(=O)NC | –
– | – | 120 | CCn1nccc1Oc1cc(C[C@H]2CC[C@@H](O)CC2)cnc1NC(=O)NC | –
– | – | 530 | CCn1nccc1Oc1cc(C[C@H]2C[C@@H](O)C2)cnc1NC(=O)NC | –
– | – | 68 | CCn1nccc1Oc1cc(C[C@H]2CC[C@H](O)CC2)cnc1NC(=O)NC | –
– | – | 500 | CCn1nccc1Oc1cc(C[C@H]2C[C@H](O)C2)cnc1NC(=O)NC | –
– | – | 110 | CCn1nccc1Oc1cc(C[C@H]2CC[C@](C)(O)CC2)cnc1NC(=O)NC | –
– | – | 710 | CCn1nccc1Oc1cc(C[C@H]2C[C@@](C)(O)C2)cnc1NC(=O)NC | –
